pIC50: −log10 of the molar value. The source made the active and inactive calls. The calls are words filed in the database; no cut-off is given here.
Legend:
[1] = test system: HT-29; experiment: Cytotoxicity against human HT-29 cells assessed as growth inhibition after 72 hrs by XTT assay; type: functional, cell-based; conditions: HT-29, 72 h
Method in brief: (§1)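 Cells seeded at 1.5 x 10^3 per well (A549, HeLa, HT-29) or 3 x 10^3 (HL-60) in medium with 10% heat-inactivated FBS. Compound tested from 10-5 to 10-13 M for 72 h at 37 °C, then XTT readout. […] Triplicate wells, three experiments; mean ± S.D.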

[2] = test system: HeLa; experiment: Cytotoxicity against human HeLa cells assessed as growth inhibition after 72 hrs by XTT assay
[3] = test system: HL-60; experiment: Cytotoxicity against human HL60 cells assessed as growth inhibition after 72 hrs by XTT assay; type: functional, cell-based; conditions: HL-60, 72 h; method in brief: as §1
[4] = organism: Bos taurus; experiment: Inhibition of bovine brain tubulin polymerization at 20 uM after 30 mins by spectrophotometry
Method in brief: (§2)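 Bovine brain tubulin at 1.5 mg/mL, pH 6.7, in 0.1 M MES, 1 mM EGTA, 1 mM MgCl2, 1 mM β-ME, 1.5 mM GTP with ligand. Incubated 20 °C for 30 min, then on ice 10 min. Assembly read as the A450 rise on a shift from 4 to 38 °C; inhibition is plateau minus baseline against ligand-free control. IC50 from monoexponential fits.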

[5] = test system: A549; experiment: Cytotoxicity against human A549 cells assessed as growth inhibition after 72 hrs by XTT assay; type: functional, cell-based; conditions: A549, 72 h; method in brief: as §1
[6] = Inhibition of bovine brain tubulin polymerization after 30 mins by spectrophotometry; set-up: species or system Bos taurus; method in brief: as §2
[7] = test system: HeLa; experiment: Inhibition of microtubule system in human HeLa cells at 10 nM after 18 hrs by confocal microscopic analysis; type: cell-based
Method in brief: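 HeLa cells grown on poly-L-lysine coverslips and treated 18 h at 10^-8 M. Washed in HPEM (pH 6.6), fixed 15 min in 4% paraformaldehyde, permeabilized with 0.5% Triton X-100. Stained with anti-α-tubulin (1:150, 1 h), then CY3 anti-mouse IgG (1:100, 1 h, 4 °C). Imaged by confocal microscopy; representative of at least three experiments.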

[8] = test system: HeLa; experiment: Induction of apoptosis in human HeLa cells assessed as processing of procaspase-3 into the p19/p17 active form at 50 nM by Western blotting analysis; type: functional, cell-based
Method in brief: (§3)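 HeLa cells given 50 nM compound for several times; untreated controls run in parallel. About 5 x 10^6 cells lysed and run on reducing SDS gels (12% for caspase-3, 8% for PARP), then blotted to nitrocellulose. Probed overnight with anti-active caspase-3 (p19/p17) or C2.10 anti-PARP (116 kDa and p85), each 1:1000. β-actin loading control; ECL detection. Three experiments.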

[9] = test system: HeLa; experiment: Induction of apoptosis in human HeLa cells assessed as PARP cleavage at 50 nM by Western blotting analysis; type: functional, cell-based; method in brief: as §3
[10] = test system: HeLa; experiment: Cell cycle arrest in human HeLa cells assessed as accumulation at G2/M phase at 10^-8 M incubated for 18 hrs by propidium iodide staining-based FACS flow cytometric analysis relative to control; type: functional
Method in brief: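 HeLa cells treated 18 h at 10^-8 M, with untreated controls run in parallel. 2-4 x 10^5 cells fixed overnight in 70% ethanol at 4 °C, washed in PBS, then incubated 1 h at room temperature with 1 mg/mL RNAse A and 20 µg/mL propidium iodide. DNA content read by FACSCalibur flow cytometry; percentage of cells in G2/M. Representative of three experiments.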

[11] = test system: HeLa; experiment: Induction of apoptosis in human HeLa cells assessed as accumulation at sub-G0/G1 phase at 50 nM after 72 hrs by […] analysis; type: functional, cell-based

| SMILES | pIC50 [1] | pIC50 [2] | pIC50 [3] | inhibition [4] [%] | pIC50 [5] | pIC50 [6] | inhibition [7] | Activity [8] | Activity [9] | Activity [10] [%] | Activity [11] |
| --- | --- | --- | --- | --- | --- | --- | --- | --- | --- | --- | --- |
| COc1cc(C(C)c2ccc3[nH]cc(C=O)c3c2)cc(OC)c1OC (stereo not drawn) | 5.24 | 5.24 | 5.27 | 0 | 5.04 |  |  |  |  |  |  |
| COc1cc(C(C)c2ccc3c(c2)c(C)cn3C)cc(OC)c1OC (stereo not drawn) | 6.51 | 6.51 | 6.55 | 90 | 6.49 |  |  |  |  |  |  |
| C=C(c1cc(OC)c(OC)c(OC)c1)c1ccc2c(c1)c(CO)cn2C | 5.70 | 6.51 | 6.60 | 32 | 5.49 |  |  |  |  |  |  |
| COc1ccc(C(C)c2ccc3c(c2)c(C=NN)cn3C)c(OC)c1OC (stereo not drawn) | 5.49 | 6.37 | 5.74 | 0 | < 5.00 |  |  |  |  |  |  |
| COc1ccc(C(=O)c2ccc3c(ccn3C)c2)c(OC)c1OC | 6.62 |  | 6.62 | 100 | 6.42 | 6.40 |  |  |  |  |  |
| COc1cc(C(O)c2nc3ccc(Br)cc3n2C)cc(OC)c1OC (stereo not drawn) | < 5.00 | < 5.00 | < 5.00 | 22 | < 5.00 |  |  |  |  |  |  |
| C=C(c1cc(OC)c(OC)c(OC)c1)c1ccc2c(c1)c(C=NO)cn2C | 7.48 | 8.21 | 7.68 | 93 | 7.52 | 5.59 | Active |  |  |  |  |
| COc1cc(C(=O)c2ccc3c(ccn3C)c2)cc(OC)c1OC | 7.57 | 7.60 | 7.57 | 98 | 6.72 | 5.10 |  |  |  |  |  |
| COc1ccc(C(=O)c2ccc3c(c2)c(C#N)cn3C)c(OC)c1OC | 6.51 | 6.57 | 6.54 | 40 | 5.70 |  |  |  |  |  |  |
| COc1cc(C(C)c2ccc3[nH]ccc3c2)cc(OC)c1OC (stereo not drawn) | 5.48 | 5.64 | 5.47 | 5 | 5.31 |  |  |  |  |  |  |
| COc1cc(C(=O)c2ccc3c(c2)c(C(=O)O)cn3C)cc(OC)c1OC | < 5.00 | 5.15 | < 5.00 | 2 | < 5.00 |  |  |  |  |  |  |
| COc1ccc(C(=O)c2ccc3c(c2)c(C=O)cn3C)c(OC)c1OC | 5.28 | 6.11 | 6.11 | 73 | < 5.00 |  |  |  |  |  |  |
| COc1cc(C(C)c2ccc3c(ccn3C)c2)cc(OC)c1OC (stereo not drawn) | 8.42 | 9.19 | 9.48 | 100 | 8.17 | 6.00 | Active | Active | Active | >85 | Active |
| COc1cc(C(=O)c2nc3cc(Br)ccc3n2C)cc(OC)c1OC | 6.47 | 6.72 | 7.54 | 37 | 6.40 |  |  |  |  |  |  |
| COc1cc(C(=CC=O)c2ccc3c(c2)c(C=O)cn3C)cc(OC)c1OC | 6.66 | 7.51 | 7.48 | 88 | 6.47 | 5.15 |  |  |  |  |  |
| C=C(c1ccc2c(c1)c(C=O)cn2C)c1ccc(OC)c(OC)c1OC | 6.64 | 7.49 | 7.49 | 98 | 5.74 | 5.40 | Active |  |  |  |  |
| C=C(c1ccc2c(c1)c(C#N)cn2C)c1ccc(OC)c(OC)c1OC | 7.49 | 7.49 | 7.57 | 89 | 6.44 | 5.66 |  |  |  |  |  |

| SMILES | pIC50 [1] | pIC50 [2] | pIC50 [3] | inhibition [4] [%] | pIC50 [5] | pIC50 [6] | inhibition [7] | Activity [8] | Activity [9] | Activity [10] [%] | Activity [11] |
| --- | --- | --- | --- | --- | --- | --- | --- | --- | --- | --- | --- |
| COc1cc(C(=O)c2ccc3c(c2)c(C=O)cn3C)cc(OC)c1OC | 5.52 | 6.49 | 6.51 | 61 | < 5.00 | 4.77 |  |  |  |  |  |
| COc1cc(C(O)c2nc3cc(Br)ccc3n2C)cc(OC)c1OC (stereo not drawn) | < 5.00 | < 5.00 | < 5.00 | 2 | < 5.00 |  |  |  |  |  |  |
| COc1cc(/C(=C\C=O)c2ccc3c(c2)c(C=O)cn3C)cc(OC)c1OC | 6.77 | 7.52 | 7.54 | 96 | 6.49 |  |  |  |  |  |  |
| COc1ccc(C(=CC=O)c2ccc3c(c2)c(C=O)cn3C)c(OC)c1OC | 6.52 | 6.52 | 6.52 | 98 | 6.46 | 5.23 |  |  |  |  |  |
| C=C(c1cc(OC)c(OC)c(OC)c1)c1ccc2c(c1)c(C(=O)O)cn2C | 6.26 | 6.06 | 5.96 | 91 | 5.96 | 5.30 |  |  |  |  |  |
| C=C(c1ccc2c(c1)c(CO)cn2C)c1ccc(OC)c(OC)c1OC | 6.34 | 6.52 | 6.66 | 32 | 6.36 |  |  |  |  |  |  |
| COc1cc(C(=O)c2ccc3ocnc3c2)cc(OC)c1OC | 5.55 | 6.47 | 6.33 | 0 | 5.00 |  |  |  |  |  |  |
| COc1cc(C(=CC#N)c2ccc3c(c2)c(C#N)cn3C)cc(OC)c1OC | 8.68 | 8.46 | 8.32 | 90 | 8.31 | 5.33 | Active | Active | Active | >85 | Active |
| C=C(c1ccc2c(ccn2C)c1)c1ccc(OC)c(OC)c1OC | 6.51 | 7.49 | 6.55 | 97 | 6.14 | 5.33 |  |  |  |  |  |
| C=C(c1cc(OC)c(OC)c(OC)c1)c1ccc2c(c1)c(C=NN)cn2C | 6.52 | 7.42 | 6.74 | 12 | 5.49 |  |  |  |  |  |  |
| COc1cc(C(=O)c2nc3ccc(Br)cc3n2C)cc(OC)c1OC | 5.57 | 5.64 | 5.62 | 37 | 5.00 |  |  |  |  |  |  |
| C=C(c1cc(OC)c(OC)c(OC)c1)c1ccc2c(ccn2C)c1 | 8.51 | 8.57 | 8.55 | 96 | 7.55 | 6.15 |  |  |  |  |  |
| C=C(c1cc(OC)c(OC)c(OC)c1)c1ccc2c(c1)c(C(N)=O)cn2C | 9.29 | 9.60 | 9.96 | 93 | 8.74 | 6.05 | Active | Active | Active | >85 | Active |
| C=C(c1ccc2c(c1)c(C=NO)cn2C)c1ccc(OC)c(OC)c1OC | 6.49 | 7.47 | 6.57 | 95 | 6.54 | 5.40 |  |  |  |  |  |
| C=C(c1cc(OC)c(OC)c(OC)c1)c1ccc2[nH]ccc2c1 | 5.29 | 5.68 | 5.44 | 36 | 5.05 |  |  |  |  |  |  |
| COc1ccc(C(C)c2ccc3c(ccn3C)c2)c(OC)c1OC (stereo not drawn) | 6.48 | 6.51 | 6.43 | 87 | 6.33 |  |  |  |  |  |  |
| C=C(c1cc(OC)c(OC)c(OC)c1)c1ccc2c(c1)c(C=O)cn2C | 7.21 | 7.70 | 7.55 | 100 | 5.52 | 6.05 | Active |  |  |  |  |

From ChEMBL document CHEMBL2321691 (J Med Chem, 2013)
